dFosB act-1: activators of mouse delta FosB homodimer; purified delta FosB, TAMRA-CDK5 oligo fluorescence polarization; percent of positive-control signal above neutral wells; AID 493131; hit rate 0.99% among 340,000; activation, % at 25 µM; P13346;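 active = mean activation above about 17%, with every replicate also reaching it, limit read from the data, passing the limit was not always enough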
SR-BI HDL uptake: mouse SR-BI HDL lipid transfer inhibition; Q61009; ldlA[mSR-BI] CHO cells, DiI-HDL uptake fluorescence, 3 h; inhibition, % at 12.5 µM; hit rate 0.96% among 320,000;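 active = mean replicate inhibition of at least 70% and a set share of replicates each scoring 70 or more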;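 also: 0% = median of neutral control wells and 100% = median of positive control wells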
SR-BI uptake up: enhances SR-BI lipid uptake from DiI-HDL; hit rate 0.096% among 320,000; CHO ldlA[mSR-BI] cells, DiI-HDL uptake fluorescence, 3 h; 100 = double the neutral-control signal; activation, % at 12.5 µM;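 active = mean replicate activation of at least 60% and every replicate at or above 60%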;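 also: 0% = median plate neutral-control signal and 100% = twice that signal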
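material = CHO ldlA[mSR-BI] cells | medium = Ham's F12 with 0.5% BSA, HEPES 25 mM, pH 7.4 | reagent = fluorescent DiI-HDL, 10 µg/mL final | compound dosing = single-point compound dose | incubation = 3 h, 37 °C | measured by = bottom-read fluorescence, 550/595 nm | measure = HDL uptake via cellular fluorescence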
CDK5 inh: blocks human CDK5/p35 kinase activity; Q00535+Q15078; Recombinant CDK5/p35, ADP-Glo luminescence, 60 min; inhibition, % at 10 µM; hit rate 0.01% among 330,000; AID 488839;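 active = highest replicate inhibition of at least 50% and at least 75% of replicates reaching 50%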;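 also: plate controls were DMSO neutral control for no effect and GW8510 at 10 µM for full effect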
Target sequence (Q00535 whole entry, looked up): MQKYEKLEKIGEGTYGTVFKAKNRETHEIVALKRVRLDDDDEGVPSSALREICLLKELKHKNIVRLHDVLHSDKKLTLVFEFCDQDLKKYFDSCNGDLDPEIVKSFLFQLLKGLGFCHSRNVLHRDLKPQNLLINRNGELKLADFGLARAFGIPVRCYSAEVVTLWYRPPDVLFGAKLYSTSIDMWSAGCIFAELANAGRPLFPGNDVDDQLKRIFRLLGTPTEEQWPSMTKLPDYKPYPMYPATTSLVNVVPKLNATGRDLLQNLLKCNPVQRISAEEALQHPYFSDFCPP
Target sequence (Q15078 whole entry, looked up): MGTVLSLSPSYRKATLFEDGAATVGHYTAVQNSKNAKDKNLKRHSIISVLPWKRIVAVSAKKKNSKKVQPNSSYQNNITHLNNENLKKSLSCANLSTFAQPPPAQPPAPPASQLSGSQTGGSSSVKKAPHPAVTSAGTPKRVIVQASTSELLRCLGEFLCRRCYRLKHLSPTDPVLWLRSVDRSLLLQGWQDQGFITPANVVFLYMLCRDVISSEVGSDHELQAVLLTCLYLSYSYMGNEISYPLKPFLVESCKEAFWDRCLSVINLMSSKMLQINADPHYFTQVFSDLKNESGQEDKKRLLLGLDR
dFosB act-2: delta FosB (mouse) homodimer activation; 2,400 tested, under 10 active; purified delta FosB, TAMRA-CDK5 oligo fluorescence polarization; normalised: neutral wells 0, positive control 100; shares compounds with dFosB act-1; activation, % at 24.9 µM;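 active = highest replicate activation at or above 34% and every replicate reaching that threshold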;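 also: higher polarization means more probe DNA bound by delta FosB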
* marks the source's active call; other numbers are inactive results; ? = inconclusive; . = no result given. Rows were chosen to be rich in hits. Some 2% of all compounds tested hit in one or more screens of this group.

SMILES	dFosB act-1	SR-BI HDL uptake	SR-BI uptake up	CDK5 inh	dFosB act-2
NC(=O)CC(NC(=O)Cc1ccc(Br)cc1)c1ccc(NCc2ccc(F)cc2)c([N+](=O)[O-])c1 (stereo not drawn)	53.3*	-30.4	30.5	0.2	7.6
O=C(O)c1ccccc1NCc1cccs1	-3.5	-27.7	27.7	2.0	.
COc1ccc(/C=C/C(=O)Nc2c(C)nn(C)c2C)cc1COc1ccc(Cl)cc1Br	130.8*	53.2	-53.2	0.0	-7.0
CCCOc1ccc(-c2c(C(=O)N/N=C/c3ccncc3)nnn2-c2nonc2N)cc1	1.8	38.7	-38.7	.	.
O=C(NCCc1nc2ccccc2[nH]1)/C(=C/c1ccc2c(c1)OCO2)NC(=O)c1ccc(Cl)cc1Cl	19.6*	9.5	-9.5	-0.3	1.0
Cc1cccc(NC(=O)Cn2c(=O)n(CCC(=O)NC3CCCC3)c(=O)c3ccccc32)c1	42.0*	-3.1	3.1	-0.1	1.0
CC(=O)c1cccc(NC(=O)c2cccc(S(=O)(=O)N3CCOCC3)c2)c1	-1.3	.	.	0.8	.
Fc1ccc(N2CCN(C3=Nc4cccc5cccc3c45)CC2)cc1	22.5*	45.5	-45.5	-0.3	1.6
Cc1ccc(NNC(=O)C(O)(c2cccc(C(F)(F)F)c2)c2cccc(C(F)(F)F)c2)cc1	77.1*	11.2	-11.2	0.7	0.1
COc1ccccc1C=NN=C(N)C(N)=NN=Cc1ccccc1OC	69.5*	52.4	-52.4	-0.7	?
Cc1cc(OCC(=O)Nc2sc3c(c2C#N)CC(C)(C)NC3(C)C)c(C(C)C)cc1Cl	62.0*	18.9	-18.9	1.2	-1.1
Cc1ccc(C(=O)N2CCC(Cc3ccccc3)CC2)cc1S(=O)(=O)N1CCOCC1	-3.5	21.4	-21.4	-4.2	.
O=C1CC(=C(c2ccccc2)c2ccccc2)C(=O)N1CCCN1CCN(c2cccc(Cl)c2)CC1	-4.4	8.4	-8.4	0.9	.
O=C(COc1ncnc2ccccc12)Nc1cc(S(=O)(=O)N2CCOCC2)ccc1Cl	45.7*	39.0	-39.0	-1.1	2.0
NS(=O)(=O)c1ccc(CCNC(=O)CCCCCn2c(=S)[nH]c3ccc(Br)cc3c2=O)cc1	48.8*	37.4	-37.4	0.1	9.9
COC(=O)Cc1ccc(O)c(N)c1	-6.5	-5.3	5.3	1.3	.
CC1(C)CC(=O)C2=C(C1)NC(Nc1nc3ccccc3o1)=NC2c1ccccn1 (stereo not drawn)	1.1	.	.	0.9	.
CC(O)C(NC(=O)OCc1ccccc1)C(=O)OCc1ccccc1 (stereo not drawn)	-2.9	-9.3	9.3	0.3	.
O=C(COC(=O)C1CCCCC1)Nc1cccc(F)c1	8.6	0.6	-0.6	0.5	.
Cc1ccc(C(=O)OCC(=O)NC(C)c2ccccc2)cc1C (stereo not drawn)	-2.7	3.3	-3.3	-1.2	.
Cc1ccccc1OCc1nnc(SCC(=O)Nc2ccc3c(c2)OCO3)n1C	-4.9	-22.9	22.9	-0.1	.
CCOc1ccc(-n2nnc3c(=O)n(CC(=O)NCc4ccco4)cnc32)cc1	22.0*	-18.1	18.1	1.6	4.3
COc1ccc(-c2cc3c(=O)n(CC(=O)Nc4ccc(C(C)=O)cc4)ncn3n2)cc1	74.2*	13.3	-13.3	-3.3	-2.4
O=C(COC(=O)CNC(=O)c1ccccc1)NC(=O)NC1CCCCC1	1.2	-20.2	20.2	-1.0	.
COc1cc(OC)c2c(-c3cccc(-c4ccc(F)c(Cl)c4)c3)cc(=O)oc2c1	-6.3	50.3	-50.3	-2.5	.
SMILES	dFosB act-1	SR-BI HDL uptake	SR-BI uptake up	CDK5 inh	dFosB act-2
COc1cccc(Nc2nc3ccc(C(=O)c4ccccc4)cc3n3cnnc23)c1	18.7*	.	.	-1.9	0.4
Cc1ccc2[nH]c3c(=O)n(CC(=O)NCc4ccco4)ncc3c2c1	26.1*	-0.3	0.3	-1.2	1.6
COc1cccc(-c2cc(C(=O)Nc3cccnc3Cl)no2)c1	31.1*	10.1	-10.1	0.0	-2.3
COc1cc2[nH]c(=O)n(Cc3ccc(C(=O)NCCCN4CCN(C)CC4)cc3)c(=O)c2cc1OC	32.3*	-22.4	22.4	0.3	-1.4
Cc1ccc(C(=O)Nc2cnc3ccccn3c2=O)cc1	-0.6	-15.5	15.5	2.3	.
Cc1ccc(NC(=O)Cn2nc([N+](=O)[O-])c(Br)c2C)cc1C	49.2*	24.1	-24.1	0.6	1.4
COc1ccc(Cl)cc1C(=O)NNC(=O)c1cc2ccccc2o1	34.8*	15.7	-15.7	0.6	0.7
COc1cc2c(cc1OC)C(c1ccc(-c3cc(Cl)ccc3Cl)o1)=NCC2	2.1	?	-49.5	-2.1	.
CCN(CC)CCNC(=O)c1ccc(NC(=O)/C=C/c2cc(OC)c(OC)c(OC)c2)cc1	52.4*	22.5	-22.5	0.5	-1.2
CCOC(=O)N1CCN(C(=O)Cn2nc(C)n3nc(-c4ccc(OC)cc4)cc3c2=O)CC1	-2.9	33.9	-33.9	1.3	.
CC(C)OCC(O)CN1CCN(CCN2C(=O)c3cccc4cccc(c34)C2=O)CC1 (stereo not drawn)	?	-13.6	13.6	.	.
CSc1nsc(SC)c1NC(=O)N1CCCCC1	-6.8	-40.0	40.0	0.1	.
CCCOc1ccc(C(=O)Nc2ccc3c(c2)OCO3)cc1	2.3	-0.9	0.9	0.2	.
CC(NC(=O)c1ccncc1)c1ccc(Br)cc1 (stereo not drawn)	-2.7	-2.9	2.9	-7.6	.
COC1(OC)C=CC(=O)C=C1NC(=O)c1ccccc1OC(C)=O	-0.8	-10.7	10.7	-0.1	.
O=C(/C=C/c1cccc(Cl)c1)NNC(=O)c1ccncc1	-6.1	-20.6	20.6	-1.1	.
CCCC[C@@H]1CNCCN1CCc1cccc2ccccc12	8.4	-20.7	20.7	0.7	.
Cc1cccc(NC(=S)NCc2ccccc2Cl)c1C	1.1	32.7	-32.7	1.3	.
CC1(C)CC(NC(=O)C2CCN(S(=O)(=O)c3ccc(F)cc3)CC2)CC(C)(C)N1	-5.0	3.8	-3.8	0.4	.
COc1ccc([N+](=O)[O-])cc1NC(=O)c1ccc(Br)s1	58.7*	64.0	-64.0	0.3	4.2
O=c1[nH]c2cc3c(cc2cc1C(c1nnnn1Cc1ccccc1)N1CCCCCC1)OCCO3 (stereo not drawn)	27.9*	4.1	-4.1	0.8	8.4
CCOc1ccccc1N1CC(C(=O)Nc2cc(Cl)ccc2C)CC1=O (stereo not drawn)	-13.3	30.6	-30.6	-1.0	.
O=C(NCc1nc(-c2ccc(C(F)(F)F)cc2)no1)Nc1ccc(OC(F)(F)F)cc1	23.5*	-27.8	27.8	0.4	2.7
Cc1onc(-c2ccccc2Cl)c1C(=O)Nc1nnc(-c2ccc(Cl)cc2Cl)s1	-7.9	15.7	-15.7	0.3	.
CC(=O)Oc1ccc(C(=O)Nc2cccc(C(=O)c3cccc(NC(=O)c4ccc(OC(C)=O)cc4)c3)c2)cc1	56.7*	30.5	-30.5	-0.7	2.0
O=C(CN1C(=O)COc2ccc(Cl)cc21)Nc1nccs1	19.6*	7.0	-7.0	1.6	2.9
CC(C)(C)c1cc(C(=O)N/N=C/c2cc3c(cc2Br)OCO3)n[nH]1	27.3*	76.7*	-76.7	.	3.6
CSc1nccc(N/N=C/c2ccccc2)n1	-5.5	8.1	-8.1	1.8	.
